Data reported in ChEMBL document CHEMBL4364242, “Novel cationic bis(acylhydrazones) as modulators of Epstein-Barr virus immune evasion acting through disruption of interaction between nucleolin and G-quadruplexes of EBNA1 mRNA” (Eur J Med Chem, 2019).
The source made the active and inactive calls. No cut-off for these calls is given here.

How the values were obtained:
[1] = system: NCI-H1299; assay: Cytotoxicity against OVA-over expressing human H1299 cells at 10 uM incubated for 40 hrs; format: cell-based; details: nci-h1299, 40 h
[2] = Displacement of TO from EB virus g4-EBNA1 mRNA measured after 5 mins by FID assay; design: species or system human gammaherpesvirus 4
How it was run: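 g4-EBNA1 RNA annealed 95 °C 5 min in K100 buffer (10 mM KAsO2Me2, 100 mM KCl, 1 mM EDTA, 1% DMSO), then mixed with TO; final 0.25 μM RNA and 0.5 μM TO, ligand 0–2.5 μM. Fluorescence read after 5 min shaking (485/520 nm), in duplicate. Displacement = 100×(1−F/F0); DC50 interpolated from the curve.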

[3] = system: NCI-H1299; assay: Effect on OVA expression in human H1299 cells at 10 uM incubated for 40 hrs by western blot analysis; format: functional; design: unit not given here
How it was run: (§1)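 OVA or 235GAr-OVA constructs transiently transfected into H1299 cells, followed by 40 h exposure to 10 μM compound or DMSO. Whole-cell lysates immunoblotted with rabbit anti-OVA; signal normalized to GAPDH. Experiments repeated at least three times.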

[4] = system: NCI-H1299; assay: Cytotoxicity against 235Gar-OVA-over expressing human H1299 cells at 10 uM incubated for 40 hrs; format: cell-based; details: nci-h1299, 40 h
[5] = system: NCI-H1299; assay: Effect on 235Gar-OVA expression in human H1299 cells at 10 uM incubated for 40 hrs by western blot analysis; format: functional; design: unit not given here; how it was run: as §1
[6] = system: human gammaherpesvirus 4; assay: Binding affinity to EBNA1 G4-quadruplex in human H1299 cells assessed as EB virus EBNA1 deleted GAr expression at 10 uM incubated for 40 hrs by western blot analysis; format: cell-based
How it was run: (§2)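 H1299 cells in RPMI-1640 with 10% FBS at 37 °C, 5% CO2, transiently transfected with EBNA1 or EBNA1ΔGAr constructs, then treated with 10 μM compound (DMSO vehicle) for 40 h. Lysates taken 48 h post-transfection and western blotted with anti-EBNA1 (OT1X). Levels normalized to GAPDH; at least three repeats.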

[7] = system: human gammaherpesvirus 4; assay: Binding affinity to EBNA1 G4-quadruplex in human H1299 cells assessed as EB virus EBNA1 expression at 10 uM incubated for 40 hrs by western blot analysis; format: cell-based; how it was run: as §2
[8] = Growth inhibition of human MUTU-I cells incubated for 24 hrs by MTT assay
How it was run: (§3)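 Mutu-1 EBV-positive Burkitt lymphoma cells, about 30,000 per well, treated with compound (0.5–100 μM) or DMSO for 24 or 48 h. MTT (5 mg/mL) added for 4 h, formazan dissolved in isopropanol/0.1 N HCl/10% Triton X-100, absorbance at 540 nm; viability expressed versus DMSO.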

[9] = Binding affinity to […] (unknown origin) assessed as increase in melting temperature at 1 uM by fluorescence method
How it was run: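 Labeled F-myc22-T DNA (5'-FAM/3'-TAMRA) melted with 1 μM ligand in K-1 buffer (10 mM LiAsO2Me2, 1 mM KCl, 99 mM LiCl, pH 7.3). Ramp 0.5 °C/min from 25 to 95 °C. Tm taken from first-derivative maxima and ΔTm calculated versus ligand-free control.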

[10] = Inhibition of native NCL/EB virus G4-EBNA1 mRNA interaction in human H1299 cells assessed as reduction in PLA signals per cell at 5 uM incubated for overnight by proximity ligation assay (reference value: 1.83 +/- 0.54); format: cell-based
[11] = system: human gammaherpesvirus 4; assay: Binding affinity to EB virus F-g4-EBNA1 mRNA assessed as increase in melting temperature at 1 uM by fluorescence method
[12] = Growth inhibition of human MUTU-I cells incubated for 48 hrs by MTT assay; how it was run: as §3
[13] = organism: Homo sapiens; assay: Binding affinity to […] assessed as increase in melting temperature at 1 uM by fluorescence method
How it was run: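 F-25TAG-T telomeric DNA (5'-FAM/3'-TAMRA) melted with 1 μM ligand in K-100 buffer (10 mM LiAsO2Me2, 100 mM KCl, pH 7.3). Heating 25–95 °C at 0.5 °C/min. ΔTm derived from first-derivative Tm maxima relative to the no-ligand run.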

[14] = system: NCI-H1299; assay: Effect on 235Gar-OVA expression in human H1299 cells incubated for 40 hrs by western blot analysis; format: functional, cell-based
How it was run: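 235GAr-OVA-transfected H1299 cells treated 40 h with compound at 0, 7.5, 10 or 15 μM. Anti-OVA western blot with band intensities normalized to GAPDH.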

[15] = Inhibition of recombinant NCL (unknown origin)/GM mRNA (unknown origin) interaction at 10 uM by RNA pull-down assay
How it was run: (§4)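 Biotin-TEG RNA (g4-EBNA1 or non-G4 GM) folded in 10 mM Tris pH 7.5, 100 mM KCl, 0.1 mM EDTA (95 °C 5 min, cooled 2 °C/min), then bound to blocked streptavidin beads. 200 ng recombinant NCL added for 90 min at room temperature with 10 μM compound or DMSO. Beads washed up to 800 mM KCl; eluates western-blotted for NCL.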

[16] = system: NCI-H1299; assay: Immunostimulatory activity in human H1299 cells transfected with murine MHC class I Kb and 235GAr-OVA cocultured with mouse CD8+ T-cells assessed as increase in IL-2 level at 10 uM incubated for 3 days by ELISA; format: functional
How it was run: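 Kb/235GAr-OVA co-transfected H1299 cells, exposed to compound for 40 h, then 10^5 cells incubated 3 days at 37 °C with 4×10^5 OT-I CD8+ T cells. Supernatant IL-2 quantified by ELISA.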

[17] = system: NCI-H1299; assay: Immunostimulatory activity in human H1299 cells transfected with murine MHC class I Kb and OVA cocultured with mouse CD8+ T-cells assessed as increase in IL-2 level at 5 or 10 uM incubated for 3 days by ELISA; format: functional, cell-based
How it was run: (§5)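 H1299 cells co-transfected with mouse Kb and OVA or GAr-OVA, treated with 5 or 10 μM compound or DMSO. After 40 h, 10^5 cells co-cultured with 4×10^5 naive OT-I CD8+ T cells from female mouse lymph nodes, 37 °C, for 3 days. IL-2 in supernatant measured by ELISA.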

[18] = Inhibition of recombinant NCL (unknown origin)/EB virusG4-EBNA1 mRNA interaction at 10 uM by RNA pull-down assay; how it was run: as §4
[19] = system: NCI-H1299; assay: Immunostimulatory activity in human H1299 cells transfected with murine MHC class I Kb and 235GAr-OVA cocultured with mouse CD8+ T-cells assessed as increase in IL-2 level at 5 or 10 uM incubated for 3 days by ELISA; format: functional; how it was run: as §5
[20] = Inhibition of human NCL/EB virus G4-EBNA1 mRNA interaction in human MUTU-I cells assessed as reduction in PLA signals per cell at 5 uM incubated for […] by proximity ligation assay (reference value: 1.68 +/- 0.44); format: cell-based
How it was run: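 Mutu-1 cells carrying endogenous EBNA1 treated 36 h with 5 μM compound or DMSO. Processed by EBNA1 mRNA in situ hybridization combined with an anti-nucleolin PLA; nuclear PLA dots per cell counted across two biological replicates, ≥200 cells per sample.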

Structure (SMILES) | IC50 [2] [nM] | ΔTm [9] [°C] | Activity [11] | ΔTm [13] [°C] | fold change (FC) [18] | ΔTm [11] [°C] | Activity [1] | Activity [3] | Activity [4] | Activity [5] | Activity [6] | Activity [7] | also measured
CC[n+]1cccc2cc(/C=N/NC(=O)c3cc(C(=O)N/N=C/c4ccc5c(ccc[n+]5CC)c4)ncn3)ccc21.[I-].[I-] | > 2500 | – | – | – | – | – | Toxic | 47 | Toxic | 48 | Active | Active | –
C[n+]1ccc(/C=N/NC(=O)c2cccc(C(=O)N/N=C/c3cc[n+](C)c4ccccc34)n2)c2ccccc21.[I-].[I-] | 260 | 15 to 30 | Active | 15 to 30 | 10 | – | – | 101 | – | 162 | inactive | Active | GI50 at 24 h [8]: > 100000 nM; Activity [10]: 0.27; GI50 at 48 h [12]: ≥ 100000 nM; Activity [14]: Dose-dependent effect; inhibition [15]: inactive; fold change (FC) [16]: >2; Activity [17]: inactive
C[n+]1ccc(C=NNC(=O)c2ccc3ccc4ccc(C(=O)NN=Cc5cc[n+](C)cc5)nc4c3n2)cc1.[I-].[I-] | – | – | – | – | – | – | Toxic | – | Toxic | – | – | – | –
O=C(N/N=C/c1ccc2c(ccc[n+]2Cc2ccccc2)c1)c1cccc(C(=O)N/N=C/c2ccc3c(ccc[n+]3Cc3ccccc3)c2)n1.[Br-].[Br-] | 720 | 15 to 30 | Active | 15 to 30 | – | – | Toxic | 70 | Toxic | 58 | Active | Active | –
C[n+]1ccc(/C=N/NC(=O)c2ccc3ccc4ccc(C(=O)N/N=C/c5cc[n+](C)c6ccccc56)nc4c3n2)c2ccccc21.[I-].[I-] | 300 | 15 to 30 | – | 15 to 30 | 10 | 20 to 30 | – | 96 | – | 189 | inactive | Active | GI50 at 24 h [8]: 50000 to 100000 nM; Activity [10]: 0.4; fold change (FC) [19]: >2; GI50 at 48 h [12]: 20000 nM; Activity [14]: Dose-dependent effect; Activity [20]: 0.59; inhibition [15]: inactive; Activity [17]: inactive
CC[n+]1cccc2cc(/C=N/NC(=O)c3ccc4ccc5ccc(C(=O)N/N=C/c6ccc7c(ccc[n+]7CC)c6)nc5c4n3)ccc21.[I-].[I-] | 590 | 15 to 30 | – | 15 to 30 | – | 20 to 30 | – | 96 | – | 80 | inactive | inactive | –

Further lines, with some results ahead:

IC50 [2] [nM] | ΔTm [9] [°C] | Activity [11] | ΔTm [13] [°C] | fold change (FC) [18] | ΔTm [11] [°C] | Structure (SMILES) | Activity [1] | Activity [3] | Activity [4] | Activity [5] | Activity [6] | Activity [7] | also measured
310 | > 35 | – | > 35 | 2 | 30 | C[n+]1cc(NC(=O)c2ccc3ccc4ccc(C(=O)Nc5cc6ccccc6[n+](C)c5)nc4c3n2)cc2ccccc21 | – | – | – | – | – | – | –
710 | 15 to 30 | Active | 15 to 30 | – | – | O=C(N/N=C/c1cc[n+](Cc2ccccc2)c2ccccc12)c1ccc2ccc(C(=O)N/N=C/c3cc[n+](Cc4ccccc4)c4ccccc34)nc2n1.[Br-].[Br-] | – | 93 | – | 106 | inactive | inactive | –
390 | 15 to 30 | Active | 15 to 30 | – | – | O=C(N/N=C/c1cc[n+](Cc2ccccc2)c2ccccc12)c1cccc(C(=O)N/N=C/c2cc[n+](Cc3ccccc3)c3ccccc23)n1.[Br-].[Br-] | – | 149 | – | 134 | Active | Active | –
650 | 15 to 30 | – | 15 to 30 | – | 20 to 30 | O=C(N/N=C/c1ccc2c(ccc[n+]2Cc2ccccc2)c1)c1ccc2ccc3ccc(C(=O)N/N=C/c4ccc5c(ccc[n+]5Cc5ccccc5)c4)nc3c2n1.[Br-].[Br-] | – | 94 | – | 111 | inactive | inactive | –
